Source: ChEMBL document CHEMBL1149605, “A para-amino substituent on the D-ring of green tea polyphenol epigallocatechin-3-gallate as a novel proteasome inhibitor and cancer cell apoptosis inducer” (Bioorg Med Chem, 2007)
Active and inactive are the calls of the source. No cut-off for these calls is given here.

Columns and labels:
[1] = system: 20S proteasome (Oryctolagus cuniculus); assay: Inhibition of chymotrypsin like activity of 20S proteasome at 50 uM
[2] = system: Raji; assay: Inhibition of chymotrypsin like activity of 20S proteasome in leukemia Raji B cells at 25 uM after 4 hrs; assay type: cell-based; conditions: Homo sapiens
Method in brief: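 Raji B cells treated with 25 μM compound for 4 h, then harvested and lysed. Whole-cell extract (10 μg) incubated with 40 μM Suc-Leu-Leu-Val-Tyr-AMC in 50 mM Tris-HCl pH 8 at 37 °C for 2.5 h. Free AMC read by fluorescence at 380 nm excitation and 460 nm emission.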

[3] = Inhibition of chymotrypsin like activity of 20S proteasome; set-up: species or system Homo sapiens
Method in brief: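 Purified rabbit 20S proteasome (35 ng) incubated with the fluorogenic substrate Suc-Leu-Leu-Val-Tyr-AMC (40 μM), with or without compound. Chymotrypsin-like activity was read as substrate hydrolysis.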

[4] = system: Raji; assay: Inhibition of chymotrypsin like activity of 20S proteasome in leukemia Raji B cells at 25 uM after 24 hrs; assay type: cell-based; conditions: Homo sapiens
Method in brief: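 Raji B cells dosed at 25 μM for 4 or 24 h, then harvested and lysed. Whole cell extract (10 μg) incubated with Suc-Leu-Leu-Val-Tyr-AMC (40 μM) in 50 mM Tris-HCl pH 8 at 37 °C for 2.5 h. Released AMC read at ex 380/em 460 nm.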

[5] = system: Raji; assay: Increase in ubiquitinated protein p27 level in leukemia Raji B cells after 24 hrs; assay type: functional, cell-based; conditions: Homo sapiens
Method in brief: (§1)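 Raji B cells (RPMI, 10% FBS, 37 °C, 5% CO2) exposed to DMSO solvent or 25 μM compound for 4 or 24 h. Whole cell extracts immunoblotted with antibodies to IκB-α, p27, Bax and ubiquitin, with actin as loading control, and quantified by densitometry.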

[6] = system: Raji; assay: Effect on apoptosis in leukemia Raji B cells assessed as increase in caspase 3 activation after 24 hrs; assay type: functional, Homo sapiens
Method in brief: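 Raji B cells (RPMI, 10% FBS, 37 °C, 5% CO2) given 25 μM compound for 4 or 24 h, then harvested and lysed. Lysates incubated with Ac-DEVD-AMC (40 μM) for 2.5 h; caspase-3 activity read from fluorogenic substrate cleavage.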

[7] = system: Raji; assay: Increase in ubiquitinated protein IkBalpha level in leukemia Raji B cells after 24 hrs; assay type: functional, cell-based; conditions: Homo sapiens
Method in brief: as §1

[8] = system: Raji; assay: Increase in cell death in leukemia Raji B cells at 25 um after 24 hrs; assay type: functional, Homo sapiens
Method in brief: (§2)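 Raji B leukaemia cells grown in RPMI with 10% FBS, penicillin and streptomycin at 37 °C under 5% CO2. Treated with 25 μM compound or DMSO solvent for 24 h. Death scored by trypan blue dye exclusion: blue cells and cells with apoptotic morphology (shrinking, blebbing) on phase-contrast microscopy counted as dead.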

[9] = system: Raji; assay: Increase in ubiquitinated protein bax level in leukemia Raji B cells after 24 hrs; assay type: functional, cell-based; conditions: Homo sapiens
Method in brief: as §1

[10] = system: Raji; assay: Increase in ubiquitinated protein bax level in leukemia Raji B cells after 4 hrs; assay type: functional, Homo sapiens; conditions: for Activity: Homo sapiens, TDE = time-dependent effect
Method in brief: as §1

[11] = system: Raji; assay: Increase in ubiquitinated protein p27 level in leukemia Raji B cells after 4 hrs; assay type: functional, Homo sapiens; conditions: for Activity: Homo sapiens, TDE = time-dependent effect
Method in brief: as §1

[12] = system: Raji; assay: Increase in ubiquitinated protein IkBalpha level in leukemia Raji B cells after 4 hrs; assay type: functional; conditions: for Activity: Homo sapiens
Method in brief: as §1

[13] = system: Raji; assay: Induction of apoptosis in leukemia Raji B cells assessed as PARP1 ceavage after 24 hrs; assay type: functional, cell-based; conditions: Homo sapiens
Method in brief: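 Raji B cells were treated with DMSO or 25 μM compound for 4 or 24 h. Whole cell extracts were immunoblotted with a polyclonal anti-PARP antibody to detect apoptosis-specific PARP cleavage, with densitometric quantification.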

[14] = system: Raji; assay: Induction of cell death in leukemia Raji B cells at 25 uM after 24 hrs; assay type: functional, Homo sapiens
Method in brief: as §2

SMILES | inhibition [1] | IC50 [3] | inhibition [4] | Activity [5] | Fold change [6] | Activity [7] | Fold change [8] | Activity [9] | Fold change [10] | Fold change [11] | Activity [13] | Activity [10] | Activity [11] | Activity ([12]; TDE = time-dependent effect) | Activity [14] | also measured
CC(=O)Oc1cc(OC(C)=O)c2c(c1)O[C@H](c1cc(OC(C)=O)c(OC(C)=O)c(OC(C)=O)c1)[C@H](OC(=O)c1cc(OC(C)=O)c(OC(C)=O)c(OC(C)=O)c1)C2 | < 20% | – | – | – | – | – | – | – | – | – | – | – | – | – | – | –
O=C(O[C@@H]1Cc2c(O)cc(O)cc2O[C@@H]1c1cc(O)c(O)c(O)c1)c1cc(O)c(O)c(O)c1 [EPIGALOCATECHIN GALLATE] | – | 200 nM | 10% | – | – | – | – | – | – | – | – | – | – | – | – | inhibition [2]: 4%
CC(=O)Oc1cc(OC(C)=O)c2c(c1)O[C@H](c1cc(OC(C)=O)c(OC(C)=O)c(OC(C)=O)c1)[C@H](OC(=O)c1ccc(N)cc1)C2 | < 20% | – | 39% | Active | 4.7 | Active | 3.5 | Active | 3.3 | 2 | Active | – | – | – | – | Activity [12]: inactive
Nc1ccc(C(=O)O[C@@H]2Cc3c(O)cc(O)cc3O[C@@H]2c2cc(O)c(O)c(O)c2)cc1 | – | 840 nM | – | – | – | – | – | – | – | – | – | tde | tde | tde | 10% | –
CC(=O)Oc1cc(OC(C)=O)c2c(c1)O[C@H](c1cc(OC(C)=O)c(OC(C)=O)c(OC(C)=O)c1)[C@H](OC(=O)c1ccc(NC(=O)OC(C)(C)C)cc1)C2 | < 20% | – | 65% | Active | 5.5 | Active | 5 | Active | 3.5 | 2.1 | Active | – | – | – | – | Fold change [12]: 1.4
CC(C)(C)OC(=O)Nc1ccc(C(=O)O[C@@H]2Cc3c(O)cc(O)cc3O[C@@H]2c2cc(O)c(O)c(O)c2)cc1 | – | 3850 nM | – | – | – | – | – | – | – | – | – | tde | tde | tde | 10% | –
